ABHD5 PLIN5 PPI: inhibitors of human ABHD5-perilipin-5 interaction | Q00G26+Q8WTS1 | Split G. princeps luciferase complementation, luminescence, 4 h | inhibition, % at 4 µM | actives 0.78% (n = 360,000) | AID 602281;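 active = inhibition above the mean inhibition across every tested compound plus 3 SD, cut at about 22% in these data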;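 note: 0% = DMSO only wells and the 100% control is not disclosed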
UPR CHOP act: apoptotic UPR (CHOP) activation; actives 0.34% (n = 330,000); CHO-CHOP luciferase reporter, luminescence; percent of tunicamycin response over DMSO baseline; activation, % at 10 µM; AID 449763;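 active = at 10 µM dose, activation of 40% or more, normalized to positive control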;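 note: 100% = tunicamycin at 10 µg/mL and 0% = DMSO alone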
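Evaluation: % reporter activation, DMSO baseline versus tunicamycin full activation; System: CHO-CHOP luciferase reporter cell line; Input: 500 cells/well; Incubation: 6 h compound treatment, 37 °C; Measured by: Steady-Glo luciferase luminescence; Dosing: one dose, 10 µM in 0.5% DMSO; Buffer or medium: F12 medium, 10% FBS; Benchmarks: positive tunicamycin 10 µg/mL, negative DMSO alone.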
UPR XBP1 act: activators of adaptive arm of unfolded protein response (XBP1); CHO-XBP1 luciferase reporter, IRE1-XBP1 UPR activation, luminescence; percent of tunicamycin response, DMSO as zero; activation, % at 20 µM; actives 0.33% (n = 330,000); AID 463104;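 active = versus positive control, 20 µM dose yields 30% or more activation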;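 note: 100% = tunicamycin at 10 µg/mL and 0% = DMSO only wells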
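Material: CHO cell line with stable XBP1 luciferase reporter; schedule: 16-18 h cell attachment at 37 °C, then 6 h compound exposure; signal: glow luminescence from Steady-Glo reagent; medium: serum-containing F12 medium, 10% FBS; benchmarks: tunicamycin 10 µg/mL and vehicle-only wells; read-out: percent activation relative to tunicamycin reference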
Exocytosis inh: blocks lytic granule exocytosis | TALL-104 LAMP-1 surface exposure, flow cytometry; cells stimulated with thapsigargin and PMA | inhibition, % at 10 µM | actives 0.66% (n = 360,000);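 active = inhibition above about 55%, limit read from the data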
Mdm2-MdmX inh: disrupts the human Mdm2-MdmX interaction. inhibition, % at 8 µM. actives 3% (n = 330,000). SaOS-2 split-luciferase Mdm2/MdmX complementation, luminescence. AID 485346. O15151+Q00987;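 active = inhibition of at least 50% at 8 µM in the primary screen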
Mdm2 MdmX conf: confirmation of human Mdm2/MdmX interaction inhibitors | actives 55% (n = 10,000) | inhibition, % at 8 µM | shares compounds with Mdm2-MdmX inh | Mdm2-MdmX binding, luminescent assay; in the data active = inhibition above about 40%
FLuc counter: counter-screen for Mdm2/MdmX inhibitors: full-length luciferase. inhibition, % at 8 µM. SaOS-2 full-length luciferase counterscreen, luminescence. shares compounds with Mdm2-MdmX inh. actives 77% (n = 6,200);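 active = mean inhibition at 8 µM reaching about 37%, which flags the compound as non-specific, limit read from the data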;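 note: p53-null SaOS-2 cells with luciferase driven by a doxycycline-inducible promoter; compound on cells about two nights before reading with doxycycline added after day one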
* = called active by the depositor; · = no result given. An excerpt weighted towards active compounds, which were near 4% of everything screened.

SMILES	ABHD5 PLIN5 PPI	UPR CHOP act	UPR XBP1 act	Exocytosis inh	Mdm2-MdmX inh	Mdm2 MdmX conf	FLuc counter
CN1CCC(=C2c3ccccc3CCc3sccc32)CC1	17	0	-1	2	60*	26	·
CCOC(=O)C1CCN(C(=O)CCn2c(=O)[nH]c3ccccc3c2=O)CC1	2	0	0	0	0	·	·
COc1cc(C(=O)NCC(c2cccs2)N2CCOCC2)cc(Br)c1OCc1ccccc1 (stereo not given)	-8	0	0	3	51*	42*	39*
Cc1cc(N/N=C/c2ccc(O)cc2O)nc(-n2nc(C)cc2C)n1	6	·	·	0	·	·	·
Cc1ccc(NC(=O)c2cc3ccccc3oc2=O)cc1S(=O)(=O)N(C)C	-6	-8	-10	-4	89*	94*	26
COc1cc(C2C(C#N)=C(N)N(Nc3ccccc3)C3=C2C(=O)CC(C)(C)C3)ccc1OCc1ccccc1 (stereo not given)	-4	0	0	-1	9	·	·
O=C(NCCCn1ccnc1)c1ccc(Cl)s1	-2	1	3	-3	-11	·	·
O=C1CC(=C(c2ccccc2)c2ccccc2)C(=O)N1CCCCN1CCN(c2cccc(Cl)c2)CC1	14	2	9	38	60*	37	·
COc1ccccc1NC(=O)N1CCC(c2nc3cc(C)c(C)cc3[nH]2)CC1	0	-1	12	1	57*	70*	72*
COc1ccc(CNC(=O)[C@H](Cc2c[nH]c3ccccc23)NC(=O)[C@@H]2Cc3ccccc3CN2)cc1	-9	0	-2	-10	9	·	·
Cc1nn(C)cc1NC(=O)CC12CC3CC(CC(C3)C1)C2	-2	-1	-2	-2	4	·	·
Cc1ccc(-n2ncc(C(=O)Nc3cc(Cl)ccc3C)c2C2CCNCC2)cc1C	4	-1	-1	0	66*	38	72*
CN(C)c1ccnc(Nc2ccc(O)cc2)c1C#N	4	0	-2	-6	12	·	·
COc1ccc(-c2cc(C(=O)NNC(=O)c3csc(N4CCOCC4)n3)c3ccccc3n2)cc1OC	-1	1	3	-3	34	·	·
COC(=O)c1[nH]c2cc(OC)ccc2c1NC(=O)CCN1CCN(c2ccccc2)CC1	8	-2	1	0	16	·	·
N#C/C(=C(/O)c1cccs1)c1nc2ccccc2[nH]1	-6	3	1	13	6	·	·
COC(=O)c1ccc(NC(=O)CNC(=O)c2sc3ccccc3c2Cl)cc1	6	1	-2	-1	94*	49*	93*
CCN1CCC(CN2CCNC2=S)CC1	2	·	·	-3	·	·	·
CCCN(CCO)Cc1ccc(F)c(Br)c1	2	-1	1	-1	-9	·	·
CC(C)(C)c1ccc(C(=O)NNC(=O)c2ccc(Cl)cc2)cc1	-2	4	-1	-4	-5	·	·
Cc1ccc(Cn2ccc(NC(=O)c3cc(-c4ccc(Cl)cc4)on3)n2)cc1	9	0	-1	-3	-12	·	·
COC(=O)c1[nH]c2c(c1C)C(=O)CC(c1cc(OC)ccc1OC)C2 (stereo not given)	3	-2	1	-2	48	·	·
COc1ccc(-c2cccc(-c3cc(=O)oc4cc(OC)c(OC)c(OC)c34)c2)cc1	0	4	6	-4	37	·	·
COc1ccc2[nH]c(C(=O)N/N=C/c3ccccc3OC)cc2c1	-11	5	1	20	7	·	·
COc1ccc(/C=C2/Sc3ccc(C(=O)NCCN4CCCCCC4)cc3NC2=O)cc1	13	16	18	10	100*	88*	6
SMILES	ABHD5 PLIN5 PPI	UPR CHOP act	UPR XBP1 act	Exocytosis inh	Mdm2-MdmX inh	Mdm2 MdmX conf	FLuc counter
COc1ccc(C(=O)c2sc(Nc3ccccc3)c(C(=O)Nc3ccc(OC)c(OC)c3)c2N)cc1	-1	7	-1	3	6	·	·
CC(=O)Nc1ccc(S(=O)(=O)N2CCN(c3cc4c(cc3[N+](=O)[O-])n(C)c(=O)n4C)CC2)cc1	-4	0	0	-3	26	·	·
COc1cccc2oc3ccc(C#CC4(N)CCCCC4)cc3c(=O)c12	-6	9	18	-6	96*	-8	·
O=C(CCS(=O)(=O)c1ccccc1)Nc1nc2cc3c(cc2s1)OCCO3	0	5	-3	-11	57*	28	·
COc1ccc(N(CC(=O)Nc2c(C)n(C)n(-c3ccccc3)c2=O)S(=O)(=O)c2ccc(C)cc2)cc1	-7	-1	0	-2	-2	·	·
Cc1cccc(NC(=S)/N=C(\N)Nc2nc(C)c3ccc(C)cc3n2)c1	-11	-1	-1	-4	59*	37	54*
O=C(Nc1ccc(Cl)c(C(F)(F)F)c1)[C@@H]1CC=C[C@@H]2CCN(Cc3ccc(Cl)c(Cl)c3)C(=O)[C@@H]21	-9	1	4	4	63*	1	·
O=C1C2C(c3ccccc3)CC=CC2[C@H](c2ccoc2)N1Cc1ccccc1 (stereo not given in full)	2	1	1	-9	2	·	·
O=C(Nn1c(Cc2cccs2)nc2ccccc2c1=O)c1ccc(F)c(F)c1	-2	2	-3	-1	0	·	·
Cc1ccc(S(=O)(=O)Oc2ccccc2/C=N/NC(N)=S)cc1	-9	-1	3	-4	54*	56*	45*
O=C1/C(=C/c2cccnc2)CCc2c1[nH]c1ccccc21	7	3	2	9	16	·	·
COc1cc(Nc2c3c(nc4ccccc24)CCCC3)cc(OC)c1OC	1	2	0	-2	68*	64*	76*
O=C(Nc1ccccc1)Nc1ccc(Cl)c([N+](=O)[O-])c1	-3	4	9	-3	80*	50*	43*
CCN1CCN(c2cc(C)c3cc(NC(=O)c4cncc(Br)c4)ccc3n2)CC1	8	3	3	9	66*	27	·
Cc1c(CCOC(=O)C23CC4CC(CC(C)(C4)C2)C3)sc[n+]1CC(=O)c1ccccc1	14	0	1	26	54*	26	·
O=c1nc(Nc2ccc(OCc3ccccc3)cc2)sc2ncccc12	3	-1	0	1	69*	82*	23
CCc1ccc(S(=O)(=O)N/N=C(/C)c2ccncc2)cc1	-20	2	4	-7	5	·	·
CCOC(=O)c1ccc(N/C=C\C(=O)c2cccc(OC)c2)cc1	1	3	2	-2	-70	·	·
Cc1ccccc1NC(=O)C1C(=O)Nc2ccccc2C(=O)N1Cc1ccccc1 (stereo not given)	-9	·	·	13	·	·	·
CCCn1c(=S)[nH]c2cc(C(=O)NCC3CCCO3)ccc2c1=O (stereo not given)	-6	0	-3	-8	15	·	·
O=C(Nc1ccc(F)cc1)Nc1nnc(COc2ccccc2F)s1	-6	4	-3	6	91*	82*	44*

Screens from PubChem.
